Measurements as given in ChEMBL document CHEMBL1137570, “3-substituted 7-phenyl-pyrroloquinolinones show potent cytotoxic activity in human cancer cell lines” (J Med Chem, 2007).

Assays:
[1] = Cytotoxicity against human H295R cells after 72 hrs by MTT assay; type: functional, cell-based; details: NCI-H295R
In short: (§1)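 MTT assay. Cells seeded at 7 × 10³ per well; after 24 h, exponentially growing cells were exposed to compound (final 0.005–100 µM) for 72 h. MTT was added for 4 h, then 10% SDS in 0.01 N HCl for 18 h at 37 °C. Absorbance read at 550 nm; survival given as % of untreated cells. IC50 from 6-8 replicate wells, ≥2 independent experiments.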

OE33 = assay: Cytotoxicity against human OE33 cells after 72 hrs by MTT assay; type: functional, cell-based; details: OE33, 72 h; in short: as §1
HT-29 = assay: Cytotoxicity against human HT29 cells after 72 hrs by MTT assay; type: functional, cell-based; details: HT-29, 72 h; in short: as §1
A549 [2] = assay: Cell cycle arrest in human A549 cells assessed as accumulation at sub Go phase at 1 uM after 24 hrs; type: functional
A549 [3] = assay: Cell cycle arrest in human A549 cells assessed as accumulation at G1 phase at 1 uM after 24 hrs; type: functional
In short: (§2)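 A549 cells grown 24 h in drug-free medium or with compound at 0.1 or 1 µM. Cells were trypsinized, washed twice in PBS, fixed in cold 70% ethanol (30 min, -20 °C), then washed in citrate phosphate buffer and PBS. RNase (100 µg/mL) for 30 min at 37 °C, then propidium iodide (100 µg/mL) for 30 min at room temperature. Flow cytometry at 488/525 nm, ≥15 000 events, 3-4 repeats.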

PT-45 = assay: Cytotoxicity against human PT45 cells after 72 hrs by MTT assay; type: functional, cell-based; details: PT-45, 72 h; in short: as §1
HeLa = assay: Cytotoxicity against human HeLa cells after 72 hrs by MTT assay; type: functional, cell-based; in short: as §1
ARO = assay: Cytotoxicity against human Aro cells after 72 hrs by MTT assay; type: functional, cell-based; in short: as §1
OVCAR-3 = assay: Cytotoxicity against human Ovcar3 cells after 72 hrs by MTT assay; type: functional, cell-based; details: OVCAR-3, 72 h; in short: as §1
OE19 = assay: Cytotoxicity against human OE19 cells after 72 hrs by MTT assay; type: functional, cell-based; details: OE19, 72 h; in short: as §1
A549 [4] = assay: Cytotoxicity against human A549 cells after 72 hrs by MTT assay; type: functional, cell-based; details: A549, 72 h
In short: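 MTT assay. Cells seeded at 7 × 10³ per well; after 24 h, exponentially growing cells were exposed to compound (final 0.005–100 µM) for 72 h. MTT was added for 4 h, then 10% SDS in 0.01 N HCl for 18 h at 37 °C. Absorbance read at 550 nm; survival given as % of untreated cells.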

HepG2 = assay: Cytotoxicity against human HepG2 cells after 72 hrs by MTT assay; type: functional, cell-based; details: HepG2, 72 h; in short: as §1
A549 [5] = assay: Cell cycle arrest in human A549 cells assessed as accumulation at G2/M phase at 1 uM after 24 hrs; type: functional; in short: as §2
A549 [6] = assay: Cell cycle arrest in human A549 cells assessed as accumulation at S phase at 1 uM after 24 hrs; type: functional; in short: as §2
MCF7 = assay: Cytotoxicity against human MCF7 cells after 72 hrs by MTT assay; type: functional, cell-based; details: MCF7, 72 h; in short: as §1
A549 [7] = assay: Cell cycle arrest in human A549 cells assessed as accumulation at G2/M phase at 0.1 uM after 24 hrs; type: functional; in short: as §2
[8] = Cytotoxicity againat taxol-resistant human A549T12 cells after 72 hrs by MTT assay; type: functional, cell-based; details: A549, 72 h
A549 [9] = assay: Resistance index, ratio of IC50 for A549 cells to IC50 for A549T12 cells; type: functional, Homo sapiens
[10] = Cytotoxicity againat taxol-resistant human A549T24 cells after 72 hrs by MTT assay; type: functional, cell-based; details: A549, 72 h
A549 [11] = assay: Cell cycle arrest in human A549 cells assessed as accumulation at G1 phase at 0.1 uM after 24 hrs; type: functional; in short: as §2
A549 [12] = assay: Cell cycle arrest in human A549 cells assessed as accumulation at sub Go phase at 0.1 uM after 24 hrs; type: functional
A549 [13] = assay: Cell cycle arrest in human A549 cells assessed as accumulation at S phase at 0.1 uM after 24 hrs; type: functional; in short: as §2

Compound	IC50 [1] [nM]	IC50 (OE33) [nM]	IC50 (HT-29) [nM]	Activity (A549 [2]) [%]	Activity (A549 [3]) [%]	IC50 (PT-45) [nM]	IC50 (HeLa) [nM]	IC50 (ARO) [nM]	IC50 (OVCAR-3) [nM]	IC50 (OE19) [nM]	IC50 (A549 [4]) [nM]	IC50 (HepG2) [nM]	Activity (A549 [5]) [%]	Activity (A549 [6]) [%]	IC50 (MCF7) [nM]	Activity (A549 [7]) [%]	IC50 [8] [nM]	IC50 [10] [nM]	Activity (A549 [11]) [%]	Activity (A549 [12]) [%]	further results
CC[C@]1(O)C[C@H]2CN(CCc3c([nH]c4ccccc34)[C@@](C(=O)OC)(c3cc4c(cc3OC)N(C=O)[C@H]3[C@@](O)(C(=O)OC)[C@H](OC(C)=O)[C@]5(CC)C=CCN6CC[C@]43[C@@H]65)C2)C1 [VINCRISTINE]	90	30	10	0.5	46.8	4	5	0.3	20	50	30	200	45.2	7.9	20						
O=c1cc(-c2ccccc2)[nH]c2ccc3c(ccn3Cc3ccccc3)c12	400	100	400	0.5	14.6	80	100	300	500	500	100	700	75.8	9.4	300	10.4	100	200	78.9	1.1	Ratio IC50 (A549 [9]): 1; Activity (A549 [13]): 9.7%
CCn1ccc2c3c(=O)cc(-c4ccccc4)[nH]c3ccc21	30	200	30	0.4	14.1	30	10	30	40	80	30	50	77.3	8.1	40	79.8	30	30	11.7	0.6	Ratio IC50 (A549 [9]): 1; Activity (A549 [13]): 8.1%
CC(=O)O[C@H]1C(=O)[C@@]2(C)[C@H]([C@H](OC(=O)c3ccccc3)[C@]3(O)C[C@H](OC(=O)[C@H](O)[C@@H](NC(=O)c4ccccc4)c4ccccc4)C(C)=C1C3(C)C)[C@]1(OC(C)=O)CO[C@@H]1C[C@@H]2O [PACLITAXEL]	80	200	50			5	8	0.2	10	400		300			7		60	102			
CCCCn1ccc2c3c(=O)cc(-c4ccccc4)[nH]c3ccc21	10	60	30	0.4	12.9	40	20	30	10	7	30	20	77.6	9.2	60	80.4	20	30	11.8	0.2	Activity (A549 [13]): 7.7%
CCCCCn1ccc2c3c(=O)cc(-c4ccccc4)[nH]c3ccc21	20	20	200	0.4	15.5	40	20	70	20	5	40	30	75.5	8.8	80	79.6	50	40	12.4	1	Ratio IC50 (A549 [9]): 0.8; Activity (A549 [13]): 7.2%
Cn1ccc2c3c(=O)cc(-c4ccccc4)[nH]c3ccc21	90	800	300	0.3	15.6	100	100	300	700	100	300	1000	74.9	9.2	400	18.2	300	200	66.9	6.4	Ratio IC50 (A549 [9]): 1; Activity (A549 [13]): 8.8%
CCN(CC)CCn1ccc2c3c(O)cc(-c4ccccc4)nc3ccc21		16000								10000											
O=c1cc(-c2ccccc2)[nH]c2ccc3c(ccn3CC3CC3)c12	10	20	60	0.3	16.3	20	20	30	10	100	20	20	74.6	8.6	40	75.7	20	20	16.5	0.4	Ratio IC50 (A549 [9]): 1; Activity (A549 [13]): 7%
O=c1cc(-c2ccccc2)[nH]c2ccc3[nH]ccc3c12		2000								1000											
CCCn1ccc2c3c(=O)cc(-c4ccccc4)[nH]c3ccc21	20	100	200	0.3	13.5	50	30	50	20	50	50	40	76.9	9.6	70	76.2	40	40	13.6	1.3	Ratio IC50 (A549 [9]): 1.2; Activity (A549 [13]): 8.7%
